# Only some compounds are listed: those with a hit (about 2.3% of all), similar ones and a draw of the others.
# TRPC6 inhibitor: mouse TRPC6 channel inhibition; hit rate 1.1% among 310,000; HEK293-TRPC6, membrane potential dye, ACh-evoked depolarization; hits give low values; AID 2553; B-score at 10 µM; Q61143;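 active means B-score under library mean minus 3 SD, initial fluorescence not abnormally high, positive integrated signal ratio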;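 further: B-score derived from integrated fluorescence ratio over the kinetic read; more negative B-score means stronger inhibition of depolarization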
# Target sequence (Q61143 whole entry, looked up): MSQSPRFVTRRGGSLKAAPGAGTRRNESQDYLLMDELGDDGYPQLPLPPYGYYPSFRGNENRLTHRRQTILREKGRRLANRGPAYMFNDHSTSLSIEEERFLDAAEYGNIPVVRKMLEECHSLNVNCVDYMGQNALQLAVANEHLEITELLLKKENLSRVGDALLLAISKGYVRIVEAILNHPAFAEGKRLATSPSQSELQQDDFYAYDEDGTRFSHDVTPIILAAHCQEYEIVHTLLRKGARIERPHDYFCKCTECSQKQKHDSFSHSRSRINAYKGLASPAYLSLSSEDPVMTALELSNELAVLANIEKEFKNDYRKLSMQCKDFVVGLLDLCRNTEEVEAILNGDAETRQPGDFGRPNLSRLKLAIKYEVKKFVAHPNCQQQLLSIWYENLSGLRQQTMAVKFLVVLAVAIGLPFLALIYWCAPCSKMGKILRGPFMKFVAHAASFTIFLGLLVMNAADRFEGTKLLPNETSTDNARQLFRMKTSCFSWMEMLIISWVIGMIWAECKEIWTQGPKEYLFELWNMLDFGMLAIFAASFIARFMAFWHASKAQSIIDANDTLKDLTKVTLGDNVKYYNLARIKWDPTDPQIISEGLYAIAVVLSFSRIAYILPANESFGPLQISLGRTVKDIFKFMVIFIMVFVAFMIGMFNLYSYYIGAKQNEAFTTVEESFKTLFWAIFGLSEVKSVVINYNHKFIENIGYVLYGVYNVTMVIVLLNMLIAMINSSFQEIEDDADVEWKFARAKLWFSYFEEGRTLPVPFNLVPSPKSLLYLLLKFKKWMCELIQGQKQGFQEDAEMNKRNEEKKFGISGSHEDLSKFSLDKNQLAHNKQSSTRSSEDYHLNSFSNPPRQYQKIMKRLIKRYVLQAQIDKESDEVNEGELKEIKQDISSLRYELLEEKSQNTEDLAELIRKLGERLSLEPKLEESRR
# TRPC6 act: activators of mouse TRPC6 channel; AID 2550; B-score at 10 µM; hit rate 0.13% among 310,000; Q61143; HEK293-TRPC6 membrane potential dye fluorescence; hits give high values;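 active means B-score of the integrated fluorescence ratio above library mean plus 3 SD, and starting fluorescence ratio within library mean plus 5 SD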;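 further: higher score means more depolarization so channel activation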
# TRPC4 agonist: TRPC4 (mouse) channel activation; HEK293 TRPC4beta/mu-opioid, Fluo4 calcium fluorescence; hits give high values; B-score at 10 µM; hit rate 0.49% among 310,000;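 active means B-score above 5 SD of library B-scores, and initial fluorescence ratio not above library mean plus 5 SD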;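 further: positive B-score marks a calcium rise read as TRPC4 activation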
#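 Material: HEK293 stable line with TRPC4beta plus mu-opioid receptor; technique: Fluo4 calcium-sensitive dye fluorescence, kinetic, 1 Hz baseline; timing: Fluo4 dye loading 45 min at room temperature, 110 s recording; controls: assay buffer as low control, maximal DAMGO as high control; read-out: integrated baseline-normalised fluorescence ratio, converted to per-well B score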
# TRPC4 potent: allosteric potentiators of mouse TRPC4 channel; Q9QUQ5; HEK293 TRPC4beta/mu-opioid, DAMGO EC20, Fluo-4 Ca2+ flux; hits give high values; B-score at 10 µM; hit rate 0.42% among 310,000; AID 2227;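 active means B-score of calcium response area above 5 SD of library B-scores, with initial fluorescence ratio within 5 SD of library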;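 further: B-score of integrated fluorescence ratio over time as area under calcium response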
# TRPC4 inh: blocks the mouse TRPC4 cation channel. Q9QUQ5. HEK293 TRPC4beta/mu-opioid, DAMGO-evoked Fluo4 calcium flux; hits give low values. B-score at 10 µM. hit rate 0.39% among 300,000. AID 2247;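 active means B-score over 3 SD under the library average, no early fluorescence shift, positive overall ratio signal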
#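 material = TRPC4beta/mu-opioid receptor HEK293 cell line | probe or stimulus = sequential submaximal and maximal DAMGO stimulation | compound dosing = one concentration per compound | measured by = Fluo4 Ca2+ flux fluorescence | evaluation = integrated fluorescence ratio relative to baseline, converted to per-well B score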
# TRPC4 spec 2: mouse TRPC4 off-target activity of TRPC6 inhibitors, second screen; shares compounds with TRPC6 inhibitor; HEK293 TRPC4/MOR, membrane potential dye fluorescence; channel activated by saturating DAMGO dose; inhibition, % at 10 µM; hit rate 42% among 920; AID 2776;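 active means compounds whose fluorescence signal differed from control wells by over 3 SD, either direction, in both duplicate plates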
# TRPC4 spec: selectivity of TRPC6 inhibitors: effect on mouse TRPC4; shares compounds with TRPC6 inhibitor; HEK293 TRPC4/mu-opioid, membrane potential fluorescence; activity change, negative = inhibition, % at 10 µM; hit rate 61% among 920; AID 2777;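 active means rise or fall in signal beyond 3 SD of buffer-only wells in both replicate plates, either sign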;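 further: integrated kinetic ratio of fluorescence range over baseline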
# HEK293 MPD ctr 2-1: parental HEK293 nonspecific activity of TRPC6 inhibitors, second screen; signal change vs control, % at 10 µM; shares compounds with TRPC6 inhibitor; hit rate 31% among 920; parental HEK293 membrane potential dye fluorescence; maximal acetylcholine challenge after compound addition;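 active means membrane potential signal moving either way by over 3 SD of the maximum-effect control, in both duplicate plates, meaning non-specific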
# HEK293 MPD ctr-1: checks TRPC6 inhibitor effects in parental HEK293 cells | shares compounds with TRPC6 inhibitor | hit rate 60% among 920 | membrane potential signal change, % at 10 µM | parental HEK293 membrane potential dye fluorescence;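 active means membrane potential signal shifting up or down by more than 3 SD of buffer-only wells, on both duplicate plates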
# HEK293 MPD ctr-2: parental HEK293 nonspecific activity of TRPC6 modulators; shares compounds with TRPC6 inhibitor; membrane potential dye fluorescence; membrane potential signal change, % at 10 µM; hit rate 51% among 2,400;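 active means membrane potential signal moves up or down beyond 5 SD from buffer-only wells, on both duplicate plates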
# HEK293 MPD ctr 2-2: second check of TRPC6 modulator effects in parental HEK293 cells; shares compounds with TRPC6 inhibitor; membrane potential dye fluorescence; after compound, maximal acetylcholine stimulation; inhibition, % at 10 µM; hit rate 14% among 2,400;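 active means membrane potential signal drops by more than 5 SD from the mean control signal, in both duplicate plates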;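 further: plate controls were acetylcholine ECmax control wells for no effect and buffer only wells for full effect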
# TRPC4/MOR mod: tests whether TRPC6 modulators also affect mouse TRPC4; percent change from control (negative = decrease, positive = increase), % at 10 µM; hit rate 69% among 2,400; shares compounds with TRPC6 inhibitor; HEK293 TRPC4/mu-opioid, membrane potential fluorescence;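 active means membrane potential signal moved up or down beyond 5 SD of buffer control wells, in both duplicate plates, actives on both sides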;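 further: plate controls were assay buffer wells for no effect and DAMGO maximal-effect wells for full effect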
# TRPC4/MOR inh 2: second selectivity test of TRPC6 modulators against mouse TRPC4 | AID 488928 | shares compounds with TRPC6 inhibitor | HEK293 TRPC4/mu-opioid, membrane potential dye fluorescence; stimulated with maximal-effect DAMGO | inhibition, % at 10 µM | hit rate 55% among 2,400;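 active means drop in membrane potential signal beyond 5 SD of the control wells in both duplicate plates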;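 further: TRPC4 counter screen for TRPC6 hits run under conditions tuned for TRPC6 not TRPC4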
# TRPC6 block conf: confirmation of mouse TRPC6 inhibitors; shares compounds with TRPC6 inhibitor; HEK293-TRPC6, membrane potential dye, ACh-evoked depolarization; inhibition, % at 10 µM; hit rate 43% among 3,300;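 active means fluorescence ratio falls more than 5 SD below the full-stimulation control mean, in both duplicate runs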;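 further: integrated fluorescence ratio of peak minus minimum over baseline after agonist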
# TRPC6 act confirm: mouse TRPC6 activator confirmation. shares compounds with TRPC6 inhibitor. HEK293-TRPC6 membrane potential dye fluorescence, FDSS. activation, % at 10 µM. hit rate 11% among 2,800. AID 488961;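 active means ratio signal rise beyond 5 SD above unstimulated control wells' mean, seen in both duplicate runs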;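 further: plate controls were buffer EC0 wells for no effect and acetylcholine ECmax response for full effect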
# * marks the source's active call; other numbers are inactive results; i = inactive; . = no result shown.
SMILES,TRPC6 inhibitor,TRPC6 act,TRPC4 agonist,TRPC4 potent,TRPC4 inh,HEK293 MPD ctr-2,HEK293 MPD ctr 2-2,TRPC4/MOR mod,TRPC4/MOR inh 2,TRPC6 block conf,TRPC6 act confirm,others
CC(NC(=O)c1ccc(NC2=NC3CS(=O)(=O)CC3S2)cc1)c1ccccc1 (stereo unspecified),i,i,i,i,i,.,.,.,.,.,.,
COCCCNc1nc2cc(OC)c(OC)cc2c2nc(-c3ccccc3)nn12,i,i,i,i,i,.,.,.,.,.,.,
CN(C)CCCN(C(=O)c1ccc(Br)s1)c1nc2cc3c(cc2s1)OCCO3,-6.4*,i,63*,i,i,i,i,-14%*,82%*,60%*,i,
CCN(CC#CCC(O)(c1ccccc1)C1CCCC1)C(C)C (stereo unspecified),-5.6*,i,i,i,i,188%*,i,34%*,i,56%*,.,
COc1cc(C)c(Cl)cc1S(=O)(=O)N1CCSC1,i,i,i,i,i,.,.,.,.,.,.,
O=C(Nc1ccc(Cl)c([N+](=O)[O-])c1)C(NCCCO)c1ccccc1 (stereo unspecified),i,i,i,i,i,.,.,.,.,.,.,
COc1ccc(OC)c(Nc2nc(NCCO)c3ccccc3n2)c1,-9*,i,i,i,-5*,.,.,.,.,79%*,i,TRPC4 spec 2=44%*;TRPC4 spec=-24%*;HEK293 MPD ctr 2-1=32%*;HEK293 MPD ctr-1=-274%*
O=C(CC1Nc2cccc3cccc(c23)NC1=O)Nc1ccc(F)cc1 (stereo unspecified),-5*,i,i,i,i,i,i,-11%*,40%*,i,i,
CCOc1cc(/C=C/c2cc(C(F)(F)F)[nH]c(=O)n2)ccc1O,i,i,i,i,i,.,.,.,.,.,.,
CCOc1ccc(N(CC(=O)NC2CCCCC2)C(=O)CCC(=O)Nc2nccs2)cc1,i,i,i,i,i,.,.,.,.,.,.,
Cc1ccc(Oc2ccc(NC(=O)Cn3ccsc3=N)cc2)cc1,-8.3*,i,60*,i,i,.,.,.,.,89%*,i,TRPC4 spec 2=29%*;TRPC4 spec=i;HEK293 MPD ctr 2-1=i;HEK293 MPD ctr-1=i
O=S(=O)(Nc1ccc(F)cc1)N1CCOCC1,i,i,i,i,i,.,.,.,.,.,.,
COc1ccc(/C=N/NC(=O)CN2CCS(=O)(=O)CC2)cc1,i,i,i,i,i,.,.,.,.,.,.,
COc1ccc2[nH]c3c(c2c1)CCNC3C1CC=C(C)CC1 (stereo unspecified),-6.3*,i,i,i,i,i,i,i,56%*,36%*,i,
CCOc1ccc(S(=O)(=O)N2CCc3cc(OC)c(OC)cc3C2)cc1,i,12*,i,i,i,i,i,10%*,i,.,114%*,
Cc1ccc(C(=O)NC(=S)N2CCN(c3cc(C)ccc3C)CC2)cc1,i,i,i,i,i,.,.,.,.,.,.,
O=C1CCC(C(=O)N2CCCO2)CN1Cc1cccc(C(F)(F)F)c1 (stereo unspecified),i,i,i,i,i,.,.,.,.,.,.,
O=C(NCC1CCN(c2ccc(S(=O)(=O)N3CCOCC3)cc2)CC1)c1ccc(Cl)cc1,-5.5*,i,i,i,i,i,i,i,i,52%*,i,
CNC(=S)NNC(=O)c1cccn(Cc2ccc(Cl)cc2Cl)c1=O,i,i,i,i,i,.,.,.,.,.,.,
O=C(CNCc1ccccc1)NC1C2CC3CC(C2)CC1C3 (stereo unspecified),-5.8*,i,i,i,i,i,i,9.0%*,36%*,60%*,.,
COc1ccc(-c2coc3cc(O)cc(O)c3c2=O)cc1,i,i,i,i,i,.,.,.,.,.,.,
COc1ccc(CNC2CCCC2)c(OC)c1OC,i,i,i,i,i,.,.,.,.,.,.,
O=C(CN1CCCC1)Nc1ccc(-c2nc3cc(NC(=O)CN4CCCC4)ccc3o2)cc1,i,12*,i,i,i,218%*,i,28%*,i,i,76%*,
COc1ccc(-n2cnnc2SCc2csc(-c3ccccc3)n2)cc1,-5.2*,i,i,i,i,i,i,14%*,i,43%*,.,
CC(=O)c1cc(F)c(N2CCN(C(=O)COc3ccc(F)cc3)CC2)cc1C,-5.7*,i,i,i,i,i,i,10%*,i,i,i,
Cc1ccc2nc3ccc(N4CCCC4)nn3c(=O)c2c1,-6.9*,i,i,i,i,.,.,.,.,i,i,TRPC4 spec 2=i;TRPC4 spec=-25%*;HEK293 MPD ctr 2-1=42%*;HEK293 MPD ctr-1=-324%*
CCOc1ccccc1N(C)C(=O)c1ccc2c(=O)n3c(nc2c1)CCCCC3,i,i,i,i,i,.,.,.,.,.,.,
COc1cccc(CNc2cnc3ccccc3c2)c1O,i,i,i,i,i,.,.,.,.,.,.,

# Bioassay records (PubChem BioAssay)
